Only a selection was taken, and hits are over-represented in it overall.
PTEN del growth: growth suppressors of cells with PTEN tumor suppressor deletion; HCT116 PTEN-null viability, CellTiter-Glo, 60 h; stronger effect = lower value; viability, % at 10 µM; 140,000 tested, 1.2% active; AID 827;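 active = viability at or below a set limit, 4 SD under the median of all tested compounds, cut at about 3.7% in these data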;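 note: PTEN knockout HCT116 line with beta catenin targeted HCT116 as companion control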
HUVEC prolif 384: human endothelial cell proliferation inhibition; HUVEC proliferation, CellTiter-Glo luminescence, 72 h; stronger effect = lower value; viability, % at 10 µM (by protocol); 86,000 tested, 1.1% active;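 active = viability at or below 30%; inactive = viability above 30%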;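 note: 100% = median luminescence of DMSO-only cell control wells on each plate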
bCat KO growth: beta-catenin-lacking colon tumor cell growth suppression; 140,000 tested, 1.5% active; viability, % at 10 µM; HCT116 beta-catenin knockout viability, CellTiter-Glo, 60 h; stronger effect = lower value;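 active = viability at or under a set limit, the compound median less 4 SD, cut at about 6% in these data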;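 note: 0% = Hyamine 1622 control at 20 µM and 100% = untreated cell control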
Lung fibro prol: blocks proliferation of human lung fibroblasts. LL 47 human lung fibroblast viability, ATP luminescence; stronger effect = lower value. 85,000 tested, 1.1% active. viability, % at 10 µM;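 active = viability at or below 50% in the single dose screen; inactive = viability above 50%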;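 note: compound exposure lasted 72 h before the ATP readout; 100% = median luminescence of untreated cell-only wells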
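Benchmarks: Cell-only wells, no compound | Test system: LL 47 human lung fibroblasts, passage 12 or lower | Input: 1,150 cells/well | Measured by: CellTiter-Glo luminescence measuring cellular ATP | Medium: IMEM, 15% FBS supplement | Schedule: Overnight attachment after seeding, then 72 h compound exposure at 37 °C | Doses: Compound addition at 0.1% DMSO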
H69AR inhibit: growth inhibitors of human H69AR lung tumor cells. H69AR lung tumor viability, ATP luminescence, 72 h; stronger effect = lower value. viability, % at 10 µM. 85,000 tested, 6% active. AID 598;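 active = viability at or below 40%; inactive = viability above 40%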;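 note: multidrug resistant small cell line overexpressing MRP-1 efflux transporter; 100% = mean luminescence of untreated control wells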
PTK2B oligo ant: blocks oligomerization of human Pyk2 in cells | Q14289 | Q293 cells, Pyk2 FERM NanoBiT luminescence; stronger effect = lower value | z-score (the deposit names both 25 µM and 10 µM) | 99,000 tested, 0.83% active;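 active = Z-score of -3 or lower, scaled per plate to the spread of control and sample wells; inactive = z-score above -3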;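 note: negative z-score means lost luminescence so less FERM oligomerization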
Starred values were filed as active, the others as inactive; . = no result given.

SMILES	PTEN del growth	HUVEC prolif 384	bCat KO growth	Lung fibro prol	H69AR inhibit	PTK2B oligo ant
CCNC(=O)COC(=O)c1cc(=O)[nH]c2ccccc12	105	97	96	102	95	-0.22
CCN(CC)C(=O)c1cccc2c1C(=O)c1ccccc1-2	97	104	94	96	92	0.24
Cc1nn(-c2ccccc2)c2sc(C(=O)NC3CC3)cc12	84	91	83	90	95	-0.62
COc1ccc(C(=O)NCc2ccc3c(c2)OCO3)cc1S(=O)(=O)N(C)Cc1ccccc1	91	.	90	.	.	.
O=C1C=C(NCCN2CCOCC2)C(=O)c2cnccc21	1.9*	.	1.8*	.	.	.
Cc1nn(CC(=O)NCc2ccc(-n3cccn3)cc2)c(C)c1[N+](=O)[O-]	95	.	102	.	.	.
COc1ccc(C2CC(c3cccc(OC)c3OC)n3nnnc3N2)cc1 (stereo not given)	92	102	86	96	98	-0.49
[O-][n+]1onc2c1CCc1nnccc1-2	80	105	65	101	63	1.6
Cc1ccc(C)c(NC2=C(Cl)C(=O)OC2OC(=O)c2ccco2)c1 (stereo not given)	72	79	76	91	9.4*	-1.4
CCOC(=O)c1cnc(SCC(=O)Nc2cc(OC)cc(OC)c2)nc1N	85	88	80	89	81	0.98
CCc1nc(Sc2nnnn2-c2ccccc2)c2c3c(sc2n1)CCCC3	3.1*	.	4.9*	.	.	.
CCOC(=O)c1[nH]c(C)c(/C(O)=C2\C(=O)C(=O)N(CCCN(C)C)C2c2ccncc2)c1C (stereo not given)	81	.	96	.	.	.
Cc1ccc(S(=O)(=O)NCCC(=O)NCc2ccco2)cc1	94	.	83	.	.	-0.34
CCOC(=O)c1cnc(SCC(=O)Nc2cc(C(F)(F)F)ccc2N2CCOCC2)nc1N	76	47	76	65	36*	-0.17
CCN(CC)S(=O)(=O)c1ccc2oc(C(=O)NCCCN3CCOCC3)c(C)c2c1	99	83	100	100	62	-0.37
O=C1c2ccccc2NC(c2ccc(Cl)cc2Cl)N1O (stereo not given)	8	80	3.5*	72	.	-0.31
CCOC(=O)C1=C(C)NC(SCC(=O)Nc2nc(C)cs2)=C(C#N)C1c1cccs1 (stereo not given)	19	46	41	98	37*	.
COC(=O)c1sc(NC(=O)c2cnccn2)c(C(=O)OC)c1C	.	77	.	88	40*	.
CCn1c(SCC(=O)N/N=C/c2ccc(O)c(OC)c2)nc2ccccc21	89	.	86	.	.	.
CCc1cccc(Nc2cc(C)nc3ncnn23)c1	93	94	91	92	89	.
Cc1ccc(C(=O)N/C(=C\c2cccs2)C(=O)NCc2ccncc2)cc1	97	.	102	.	.	0.03
O=C(Nc1nc(-c2ccccc2)cs1)c1ccc2c(c1)S(=O)(=O)c1ccccc1C2=O	2.5*	.	4.0*	.	.	.
Cc1ccc(NC2=C(Cl)C(=O)c3ccccc3C2=O)cc1	0.8*	.	0.9*	.	.	.
CCC(Sc1nc2n[nH]c(C)c2c(=N)n1-c1cccc(Cl)c1C)C(=O)N(CC)CC (stereo not given)	57	80	64	89	.	-3*
COC(=O)c1sccc1NC(=S)N1CCN(c2cccc(C)c2C)CC1	66	.	69	.	.	.
SMILES	PTEN del growth	HUVEC prolif 384	bCat KO growth	Lung fibro prol	H69AR inhibit	PTK2B oligo ant
CCc1ccccc1N(C1=NCCCS1)S(=O)(=O)c1ccc(C(C)(C)C)cc1	63	.	68	.	.	0.13
Cc1oc(C)c2c(=O)ccc3c(c12)OC(N)=C(C#N)C3c1ccccc1Cl (stereo not given)	72	.	70	.	.	1.8
O=C(Nc1ncnc2sc3c(c12)CCCCC3)c1ccccc1	74	84	65	98	50	-0.31
COc1ccc(CN(CCC(c2ccccc2)c2ccc(OC(C)C)cc2)C(=O)CCl)cc1OC (stereo not given)	1.5*	.	1.5*	.	.	.
COc1ccc(CSc2nnc(Cc3sc(-c4ccccc4)nc3-c3ccccc3)o2)cc1	72	103	81	95	88	-0.33
CCOC1OC2C(CO)OC(n3cnc4c(N)ncnc43)C2O1 (stereo not given)	103	105	94	102	105	.
CCOc1ccccc1Nc1nnc(SCC(=O)Nc2cccc(S(=O)(=O)NC3=NCCCCC3)c2)s1	70	.	62	.	.	.
